Experiment [1] relates to Aeromonas allosaccharophila. Description: Ratio of Kcat to Km for Aeromonas allosaccharophila AL-1 beta-lactamase PER2.
Experiment [2] deals with Aeromonas allosaccharophila. Description: Antimicrobial activity against Aeromonas allosaccharophila AL-1 expressing beta-lactamase PER6 by agar dilution method. It counts as functional. In a few lines:
(§1)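 The test organism was environmental isolate AL-1, recovered from Seine River water on MacConkey agar containing ceftazidime (2 μg/ml). It was identified by API 32GN and 16S rRNA gene sequencing. MICs were determined by agar dilution on Mueller-Hinton agar and interpreted by CLSI guidelines.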

For experiment [3], the system named is Escherichia coli. Put plainly: Antimicrobial activity against Escherichia coli DH10B harboring recombinant Aeromonas allosaccharophila AL-1 beta-lactamase PER6 by agar dilution method. It counts as functional. The following applies: K-12 DH10B. (In general: In agar dilution the substance is mixed into plates at graded concentrations.)
Experiment [4] deals with Escherichia coli. Description: Antimicrobial activity against Escherichia coli DH10B harboring recombinant Aeromonas allosaccharophila AL-1 beta-lactamase PER1 by agar dilution method. It counts as functional. The following applies: K-12 DH10B.
The test system of experiment [5] is Escherichia coli. Description: Antimicrobial activity against Escherichia coli DH10B harboring recombinant Aeromonas allosaccharophila AL-1 beta-lactamase PER2 by agar dilution method. Type of experiment: functional. The following applies: K-12 DH10B.
Experiment [6] has as its system Escherichia coli. Put plainly: Antimicrobial activity against Escherichia coli DH10B by agar dilution method. It counts as functional. The following applies: K-12 DH10B. An outline of the steps:
(§2)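 MICs measured by agar dilution on Mueller-Hinton agar plates, the method used for imipenem and imipenem combined with clavulanate; other MICs were obtained by Etest. Results were interpreted according to CLSI guidelines. Test strains were E. coli DH10B recombinants carrying cloned PER-1, PER-2 or PER-6 β-lactamase genes.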

Experiment [7] deals with Aeromonas allosaccharophila. Description: Antimicrobial activity against Aeromonas allosaccharophila AL-1 expressing beta-lactamase PER6 by agar dilution method in presence of 4 ug/ml of clavulanic acid. Type of experiment: functional. In a few lines: as §1
For experiment [8], the system named is Escherichia coli. Description: Antimicrobial activity against Escherichia coli DH10B harboring recombinant Aeromonas allosaccharophila AL-1 beta-lactamase PER6 by agar dilution method in presence of 4 ug/ml of clavulanic acid. It counts as functional. The following applies: K-12 DH10B.
The test system of experiment [9] is Escherichia coli. Description: Antimicrobial activity against Escherichia coli DH10B harboring recombinant Aeromonas allosaccharophila AL-1 beta-lactamase PER1 by agar dilution method in presence of 4 ug/ml of clavulanic acid. It counts as functional. The following applies: K-12 DH10B.
Experiment [10] deals with Escherichia coli. Put plainly: Antimicrobial activity against Escherichia coli DH10B harboring recombinant Aeromonas allosaccharophila AL-1 beta-lactamase PER2 by agar dilution method in presence of 4 ug/ml of clavulanic acid. It counts as functional. The following applies: K-12 DH10B.
For experiment [11], the system named is Escherichia coli. Put plainly: Antimicrobial activity against Escherichia coli DH10B by agar dilution method in presence of 4 ug/ml of clavulanic acid. It counts as functional. The following applies: K-12 DH10B. An outline of the steps: as §2

This note sets out measurements from ChEMBL document CHEMBL1687755, “PER-6, an extended-spectrum beta-lactamase from Aeromonas allosaccharophila” (Antimicrob Agents Chemother, 2010).

Values after ≈ are worked out from the molar mass of the structure shown.

What is called kcat/Km is the second-order rate constant that governs catalysis at low substrate concentration. For the compound `CC1(C)S[C@@H]2[C@H](NC(=O)[C@H](N)c3ccccc3)C(=O)N2[C@H]1C(=O)O`, the kcat/Km in experiment [1] stood at 330000 M⁻¹ s⁻¹.
As usually defined, the MIC is the smallest concentration in the dilution series that meets the test's criterion for growth inhibition. Take `CC1(C)S[C@@H]2[C@H](NC(=O)[C@H](N)c3ccc(O)cc3)C(=O)N2[C@H]1C(=O)O` [AMOXICILLIN]: the MIC in [2] is greater than 256 µg/mL; in the experiment with Escherichia coli [3], greater than 256 µg/mL; with Escherichia coli [4], greater than 256 µg/mL; in the experiment on Escherichia coli [5], greater than 256 µg/mL; against Escherichia coli [6] it was 4 µg/mL (≈ 10.9 µM); in experiment [7], 12 µg/mL. The MIC in the experiment with Escherichia coli [8] was found to be 4 µg/mL; in the experiment on Escherichia coli [9], 4 µg/mL; in the experiment on Escherichia coli [10], 6 µg/mL; with Escherichia coli [11] it was 4 µg/mL.
`C[C@H]1[C@H](NC(=O)/C(=N\OC(C)(C)C(=O)O)c2csc(N)n2)C(=O)N1S(=O)(=O)O` [AZTREONAM]: the MIC in experiment [2] was 1 µg/mL (≈ 2.3 µM); in the experiment on Escherichia coli [3], greater than 256 µg/mL; with Escherichia coli [4] it was greater than 256 µg/mL; in the experiment with Escherichia coli [5], greater than 256 µg/mL. For the same compound, the kcat/Km in experiment [1] was determined as 120000 M⁻¹ s⁻¹.
As to `C[C@@H](O)[C@H]1C(=O)N2C(C(=O)O)=C(S[C@@H]3CN[C@H](C(=O)N(C)C)C3)[C@H](C)[C@H]12` [MEROPENEM], the MIC is 0.06 µg/mL (≈ 0.156 µM) in experiment [2], 0.03 µg/mL in the experiment on Escherichia coli [4], 0.03 µg/mL in the experiment on Escherichia coli [5] and 0.06 µg/mL (≈ 0.156 µM) against Escherichia coli [6].
Consider `CC(C)(O/N=C(\C(=O)N[C@@H]1C(=O)N2C(C(=O)[O-])=C(C[n+]3ccccc3)CS[C@H]12)c1csc(N)n1)C(=O)O` [CEFTAZIDIME], for which the MIC in [2] is 128 µg/mL (≈ 234 µM); in the experiment on Escherichia coli [3], greater than 256 µg/mL; with Escherichia coli [4], greater than 256 µg/mL; with Escherichia coli [5], greater than 256 µg/mL; in the experiment with Escherichia coli [6] it was 0.5 µg/mL (≈ 0.915 µM). The kcat/Km in [1] amounted to 430000 M⁻¹ s⁻¹.
As to `C[C@@H](O)[C@H]1C(=O)N2C(C(=O)O)=C(S[C@@H]3CN[C@H](C(=O)Nc4cccc(C(=O)O)c4)C3)[C@H](C)[C@H]12`, the values for the MIC (in [2]; against Escherichia coli [6]) were 0.5 µg/mL (≈ 1.05 µM) and less than 0.03 µg/mL, respectively.
Turning to `CO[C@@]1(NC(=O)Cc2cccs2)C(=O)N2C(C(=O)O)=C(COC(N)=O)CS[C@@H]21` [CEFOXITIN], the MIC in [2] amounted to 0.5 µg/mL (≈ 1.17 µM); in the experiment on Escherichia coli [3] it was 2 µg/mL; with Escherichia coli [4], 2 µg/mL; with Escherichia coli [5], 2 µg/mL; with Escherichia coli [6], 1 µg/mL (≈ 2.34 µM). In addition, the specificity constant (kcat/Km) in [1] was less than 10000 M⁻¹ s⁻¹.
On to `C[C@@H](O)[C@H]1C(=O)N2C(C(=O)O)=C(SCCNC=N)C[C@H]12` [IMIPENEM ANHYDROUS], for which the MIC in experiment [2] was 1 µg/mL (≈ 3.34 µM); in [7], 0.5 µg/mL. Moreover, in experiment [1], the kcat/Km was less than 10000 M⁻¹ s⁻¹.
